Reference: the array DNA melting data of Ke et al. (doi:10.1101/2024.01.08.574731)

Assays:
[1] = folding enthalpy; higher = less favourable; fluorescence melt of hairpins on a sequencing array, two-state fit; details: sodium 0.088 M
Method in brief: (§1)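 In 50 mM Na-HEPES pH 8.0 containing 25 mM NaCl, hairpins from the library on a sequenced MiSeq flow cell were imaged for Cy3 fluorescence at 2.5 °C steps up to 60 °C, with Cy3 and quencher oligos annealed. After normalisation to pre-quench Cy3 and to control constructs, two-state fits with bootstrapping gave melting temperature and folding enthalpy. Four replicates were combined by inverse-variance weighting, and fitted temperatures were shifted up by 9.35 °C to match UV melts.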

[2] = melting temperature; fluorescence melt of hairpins on a sequencing array, two-state fit, raised by 9.35 °C to match UV melts; details: sodium 0.088 M
Method in brief: as §1

| Sequence | folding enthalpy [1] [kcal/mol] | Tm [2] [°C] |
| --- | --- | --- |
| GATGGGCGAAAGCCGATC (((.(((....))).))) | -18.8 | 52.7 |
| GCGCGGCGAAAGCGTCGC (((..((....))..))) | -19.8 | 63.2 |
| GTCCACGAAAGTGTCGAC ((((((....)))..))) | -14 | 33.8 |
| GGAGGCGAAAGCCCATCC ((((((....)))..))) | -9.1 | 31.3 |
| GATCACACAGTGATC ((((((...)))))) | -38.1 | 58.8 |
| GATCTATGAATAGATC ((((((....)))))) | -32.6 | 43.2 |
| GCCAGGCGAAAGCCCCGC ((..(((....)))..)) | -11.6 | 28.1 |
| GAATGCGAAAGCAGTTTC ((((((....)))..))) | -11.7 | 31.3 |
| GATTCCGAAAGGAGATC ((((((....))).))) | -21.3 | 33.7 |
| GTTCGAGGAAACTCGAAC (((((((....))))))) | -42.3 | 65 |
| CGATCGGAAACGAATCG ((((((....))).))) | -34.7 | 46 |
| GATCTGCACCAGATC ((((((...)))))) | -41.8 | 47.9 |
| GCTTTGTCGAAAGACAGC (((..(((....)))))) | -12 | 35.3 |
| GTCCCCGAAAGGGGTGAC ((((((....)))..))) | -8.1 | 45 |
| GATTACGAAAGTAAATC ((((((....))).))) | -19.9 | 36 |
| CGGCCCCGGAAACGGCCG (((..(((....)))))) | -31.9 | 54.4 |
| GCGGAGCGAAAGCTTCGC (((.(((....))).))) | -31.2 | 68.6 |
| GAAGGCGAAAGCCCGTTC ((((((....)))..))) | -12 | 27.2 |
| GATCAAACTATTGATC ((((((....)))))) | -30.1 | 40.3 |
| CTATCGAAAGATAG (((((....))))) | -21.7 | 47.1 |
| GTACAAGAAATTGTAC ((((((....)))))) | -32.5 | 45 |
| GTGCCCGAAAGGGTCAC ((((((....))).))) | -18.1 | 55 |
| GATCGGATACCCGATC ((((((....)))))) | -40.3 | 56.6 |

| Sequence | folding enthalpy [1] [kcal/mol] | Tm [2] [°C] |
| --- | --- | --- |
| GCGACGCGAAAGCCTGGC ((.(.((....)).).)) | -5.89 | 28.1 |
| GGCTGAGGAAACCCAGCC (((((.(....).))))) | -41.9 | 55 |
| GACTTGGAAACAAGTC ((((((....)))))) | -38.5 | 54.2 |
| GTTAGCCGAAAGGCGAAC (((.(((....))).))) | -20.5 | 57.6 |
| GTGTCAGCGAAAGCTCAC (((..(((....)))))) | -15.3 | 39 |
| CGTGCGGAAACGCGACG ((((((....))).))) | -23.5 | 55.1 |
| GCCCAGCGAAAGCCCGGC (((..((....))..))) | -15.6 | 47.1 |
| GGTATCCGAAAGGACACC (((.(((....))).))) | -25.2 | 47.5 |
| GATCTATTATAGATC ((((((...)))))) | -33.4 | 41.9 |
| GCCAAGACGAAAGTCGGC (((..(((....)))))) | -23.7 | 54.6 |
| GATCCGCACCCGGATC ((((((....)))))) | -38.6 | 55.4 |
| GTTCGTGGAAACACGGAC ((.((((....)))).)) | -42.5 | 54.5 |
| GTCATAGGAAACTATGGC (.(((((....))))).) | -29.1 | 44.6 |
| GGCAGCGAAAGCTCGCC ((((((....))).))) | -22.5 | 61.4 |
| GAGCCACGAAAGTGACTC (((.(((....))).))) | -45.2 | 54.5 |
| GATCTACAGTTAGATC ((((((....)))))) | -29.3 | 38.3 |
| GCATCTCGAAAGAGTGC (((.(((....)))))) | -49.8 | 53.4 |
| GCCACGCGAAAGCAAGGC (((..((....))..))) | -22.9 | 57.2 |
| GCAGAGCGAAAGCGTTGC (((..((....))..))) | -19.4 | 62 |
| GATCAGAACCTGATC ((((((...)))))) | -36.2 | 46.7 |
| GGGTTCGGAAACGAGTCC ((..(((....)))..)) | -25.4 | 37.7 |
| GTGTACGAAAGTAACCAC ((((((....)))..))) | -15 | 32 |
| GGCCTCGAAAGAGCAGCC ((((((....)))..))) | -22.3 | 47.6 |

| Sequence | folding enthalpy [1] [kcal/mol] | Tm [2] [°C] |
| --- | --- | --- |
| GTGAACGAAAGTTCCAC ((((((....))).))) | -15.9 | 39.9 |
| GAGACTGGAAACAGTCTC (((((((....))))))) | -40.3 | 64.8 |
| GGCGCCGAAAGGCGTGCC ((((((....)))..))) | -9.73 | 54.2 |
| GATTCGGGAAACCGAACC (.(((((....))))).) | -13.7 | 40.2 |
| GTCCACGAAAGTGGCGAC ((((((....)))..))) | -13.4 | 58.8 |
| CGCGGACGACTCCGCG ((((((....)))))) | -40.8 | 63.5 |
| GACTACGAAAGTAGCGTC ((((((....)))..))) | -12.7 | 43.8 |
| GTCGCAGGAAACCGCAAC ((.((.(....).)).)) | -12.8 | 25.8 |
| GAAGGTGGAAACGCCTTC (((((.(....).))))) | -31.9 | 51.9 |
| GGGCGGGGAAACCCGTCC ((.((((....)))).)) | -37.3 | 65 |
| GTGATCGAAAGATATCAC ((((((....)))..))) | -18 | 34.5 |
| GACTCACGAAAGTGCGTC (((.(((....))).))) | -32.8 | 50.6 |
| GTGAAACCGAAAGGTCAC (((..(((....)))))) | -20.4 | 42 |
| GCCGGGCGAAAGCGTGGC (((..((....))..))) | -36.4 | 65.9 |
| GATGTAGGAAACCACATC (((((.(....).))))) | -34.1 | 37.6 |
| GGCCACGAAAGTGATGCC ((((((....)))..))) | -27.6 | 51 |
| CGAATGCGGAAACGCTCG (((..(((....)))))) | -15.3 | 37.2 |
| GAAAATGGAAACGTTTTC (((((.(....).))))) | -32.3 | 37.8 |
| GATCCCCTAAGGGATC ((((((....)))))) | -39.1 | 63.2 |
| GCAGAGTCGAAAGACTGC (((..(((....)))))) | -16.7 | 48.7 |
| GGGACCGAAAGGTATCCC ((((((....)))..))) | -18.1 | 47.7 |
| GTTTCCGAAAGGAAGAAC ((((((....)))..))) | -11.1 | 30.9 |
| GATCATGAGAATGATC ((((((....)))))) | -36.5 | 49.7 |

| Sequence | folding enthalpy [1] [kcal/mol] | Tm [2] [°C] |
| --- | --- | --- |
| TAGGCGAAAGCCTA (((((....))))) | -12.2 | 65.5 |
| GGACCTCCGAAAGGATCC (((..(((....)))))) | -13.3 | 28.7 |
| GGCGATGGAAACGTTGCC (((.(.(....).).))) | -37.6 | 44.9 |
| GAATCCGAAAGGATATTC ((((((....)))..))) | -13.1 | 33.6 |
| GCCTGCGAAAGCAACGGC ((((((....)))..))) | -23.6 | 52.8 |
| GATCTCCGAAAGGATATC (((.(((....))).))) | -31.9 | 39.3 |
| GCTTGCGAAAGCACCAGC ((((((....)))..))) | -8.92 | 34.8 |
| GATCTGTATTCAGATC ((((((....)))))) | -36.3 | 50.4 |
| GTAGCCGAAAGGCAGTAC ((((((....)))..))) | -9.03 | 30.4 |
| GTCGTCGAAAGACCCGAC ((((((....)))..))) | -14.5 | 31.3 |
| GTACCCGAAAGGGTTAC ((((((....))).))) | -13.4 | 46.4 |
| GTAGCCACGAAAGTGTAC (((..(((....)))))) | -9.72 | 22.3 |
| CGTCGGAAACGACG (((((....))))) | -27.6 | 69.2 |
| GTAAGACCGAAAGGTTAC (((..(((....)))))) | -13.8 | 30.3 |
| GATCTTCGTTAAGATC ((((((....)))))) | -32.2 | 43 |
| GGTCCCCGAAAGGGACC (((.(((....)))))) | -30.6 | 68.4 |
| GCGTATCCGAAAGGACGC (((..(((....)))))) | -27.1 | 50.2 |
| GATCAGGAGACTGATC ((((((....)))))) | -37.6 | 51.3 |
| GATTTCACGAAAGTGATC (((..(((....)))))) | -9.78 | 23.4 |
| GTGAGGCCGAAAGGCCAC (((..(((....)))))) | -11.7 | 50.3 |
| GAACACGAAAGTGAGTTC ((((((....)))..))) | -16.4 | 35.7 |
| GATCCTCATAAGGATC ((((((....)))))) | -34.4 | 52.6 |
| GGTACCGAAAGGTGACC ((((((....))).))) | -21.5 | 48.4 |
